Laboratory results: PubChem BioAssay
The source made the active and inactive calls.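 The calls were made as follows, unless noted: active = viability at or under a set limit in both replicates, limit being median viability minus 3 SD (cut at about 48% in these data, passing the limit was not always enough); inconclusive = at or under the limit in just one replicate; inactive = at or above the limit in both replicates.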

Columns and labels:
[1] = reducers of endogenous Her2 protein level, primary screen, SKBR3 breast tumor cells, AlphaScreen, ATP viability (AID 461;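 active = Her2 level under about 52% in both replicate screens, with viability over 70% of control, limit read from the data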;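 as to Her2 level: lower value means less Her2 protein in the cells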;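 as to viability: percent of carrier control wells set as 100% viability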); details: 18-24 h, measured here: SKBR3 viability, ATP luminescence, at 10 µM
[2] = molecular target: Receptor tyrosine-protein kinase erbB-2 (Homo sapiens) (UniProt P04626); assay: as above; details: 18-24 h, at 10 µM, stronger effect = lower value
[3] = SK-BR-3 cell growth inhibitors, pilot screen, 24 h, human (AID 572;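 active = viability at or below 10% of carrier control in both of two separate runs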;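 also: compound exposure lasted between 18 and 24 h rather than exactly 24 h; 100% = carrier-treated control wells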); details: SK-BR-3 viability, CellTiter-Glo luminescence, at 10 µM, stronger effect = lower value
[4] = HUVEC growth inhibition – cell-based, human, primary screen (AID 575;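 active = viability at or below 30% in both replicate assays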;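 also: 100% = median of untreated cell wells with 0.1% DMSO on each plate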); details: HUVEC proliferation, CellTiter-Glo luminescence, 72 h; at 10 µM; stronger effect = lower value
How it was run: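 Test system: primary human umbilical vein endothelial cells; medium: endothelial basal medium with 2% FBS plus growth supplements; dosing: 10 µM compound only; times: 72 h treatment at 37 °C; signal: CTG luminescence; read-out: % viability relative to median vehicle-well signal on each plate; control set: vehicle and MePR control wells; plate: 384-well, collagen-coated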

[5] = growth inhibitors of H69AR lung tumor, primary screen, human, duplicate replicates (AID 580); details: H69AR lung tumor cells viability, ATP luminescence, 72 h; at 10 µM; stronger effect = lower value;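 also: 100% = mean luminescence of untreated wells and 0% = no signal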
[6] = reversal of MRP1-mediated doxorubicin resistance, pilot screen, H69AR cells, doxorubicin co-treatment (AID 601;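 active = viability loss from added drug above about 55%, and viability with drug at most 40%, in both replicates, limit read from the data, passing the limit was not always enough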); details: CellTiter-Glo, 72 h, at 10 µM; for differential viability (reversal): stronger effect = higher value
[7] = 384-well plate pilot, post-Golgi transport modulator project, inhibition of yeast transport mutant growth (AID 636; in the data active = inhibition above about 31%); details: absorbance 615 nm, about 18 h, stronger effect = higher value
[8] = growth suppression of yeast trafficking mutant, preliminary HTS, modulators of trafficking downstream of Golgi apparatus project, 1536-format plate, OD 615 nm (AID 637; in the data active = inhibition above about 30%); details: yeast transport mutant growth, absorbance 615 nm, 18 h; stronger effect = higher value
[9] = H69AR cells + 2 uM doxorubicin, measured here: viability with 2 uM doxorubicin, stronger effect = lower value
[10] = H69AR cells, compound alone cytotoxicity

Chain of Receptor tyrosine-protein kinase erbB-2 (Homo sapiens) (P04626 whole entry, looked up): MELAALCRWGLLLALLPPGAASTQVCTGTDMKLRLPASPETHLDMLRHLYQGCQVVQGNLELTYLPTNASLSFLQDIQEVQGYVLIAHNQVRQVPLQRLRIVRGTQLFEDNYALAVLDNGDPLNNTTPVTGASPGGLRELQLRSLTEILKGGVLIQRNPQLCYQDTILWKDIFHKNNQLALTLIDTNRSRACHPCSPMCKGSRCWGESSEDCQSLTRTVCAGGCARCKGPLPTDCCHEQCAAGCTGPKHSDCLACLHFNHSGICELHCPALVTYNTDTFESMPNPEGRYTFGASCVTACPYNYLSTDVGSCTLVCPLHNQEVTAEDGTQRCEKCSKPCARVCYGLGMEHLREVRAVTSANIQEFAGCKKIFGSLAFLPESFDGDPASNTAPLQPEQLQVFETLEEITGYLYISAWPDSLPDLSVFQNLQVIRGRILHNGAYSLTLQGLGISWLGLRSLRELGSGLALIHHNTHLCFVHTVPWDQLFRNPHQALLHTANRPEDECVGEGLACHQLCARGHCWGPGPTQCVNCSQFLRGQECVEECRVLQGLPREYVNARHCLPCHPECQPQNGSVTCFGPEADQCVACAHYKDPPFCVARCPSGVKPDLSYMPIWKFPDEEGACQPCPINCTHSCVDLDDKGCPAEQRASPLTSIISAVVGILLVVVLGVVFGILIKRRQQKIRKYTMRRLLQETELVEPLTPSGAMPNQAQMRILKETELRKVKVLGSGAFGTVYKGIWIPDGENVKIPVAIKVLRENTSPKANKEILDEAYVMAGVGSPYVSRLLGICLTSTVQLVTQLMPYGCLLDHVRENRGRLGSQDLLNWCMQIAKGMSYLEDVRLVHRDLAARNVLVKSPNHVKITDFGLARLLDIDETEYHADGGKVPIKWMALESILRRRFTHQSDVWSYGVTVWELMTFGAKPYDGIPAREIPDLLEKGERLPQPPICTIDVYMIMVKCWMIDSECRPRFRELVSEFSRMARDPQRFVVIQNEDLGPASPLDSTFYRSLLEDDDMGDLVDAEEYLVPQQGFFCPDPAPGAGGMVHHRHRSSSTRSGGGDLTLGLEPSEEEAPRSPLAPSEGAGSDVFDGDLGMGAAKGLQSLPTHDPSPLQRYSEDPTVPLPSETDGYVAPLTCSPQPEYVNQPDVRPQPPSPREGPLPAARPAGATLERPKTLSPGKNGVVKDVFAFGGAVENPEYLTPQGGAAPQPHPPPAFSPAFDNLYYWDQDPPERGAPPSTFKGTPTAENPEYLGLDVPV

| Structure (SMILES) | viability [1] | Her2 level [2] | viability [3] | viability [4] | viability [5] | differential viability (reversal) ([6]; H69AR cells + 2 uM doxorubicin) | viability [6, 9] | viability [6, 10] | inhibition [7] | inhibition [8] |
| --- | --- | --- | --- | --- | --- | --- | --- | --- | --- | --- |
| S=c1[nH]nc(-c2ccco2)n1-c1cccc2ccccc12 | 102% | 98.5% (inactive) | 102% (inactive) | 78.5% (inactive) | 96.9% (inactive) | 3.69% (inactive) | 93.2% | 96.9% | -0.54% (inactive) | 14.6% (inactive) |
| NC(=O)c1c(-c2ccccc2)oc2ccc(O)cc12 | 121% | 88% (inactive) | 121% (inactive) | 96.2% (inactive) | 90.4% (inactive) | 13.4% (inactive) | 77% | 90.4% | 1.18% (inactive) | -9.82% (inactive) |
| CCCCN(CCCC)CCCNC(=O)CC1Oc2ccc(C)cc2NC1=O (stereo not given) | 102% | 84.5% (inactive) | 102% (inactive) | 78% (inactive) | 90.7% (inactive) | 4.72% (inactive) | 86% | 90.7% | -6.76% (inactive) | -3.17% (inactive) |
| CCc1nnc(NC(=O)c2ccc(S(=O)(=O)NCC(C)C)cc2)s1 | 92.5% | 89% (inactive) | 92.5% (inactive) | 100% (inactive) | 98.3% (inactive) | 1.11% (inactive) | 97.2% | 98.3% | -5.95% (inactive) | 0.16% (inactive) |
| O=C1CC(N2CCN(c3cccc(C(F)(F)F)c3)CC2)C(=O)N1c1ccccc1 (stereo not given) | 93.5% | 112% (inactive) | 93.5% (inactive) | 92.3% (inactive) | 103% (inactive) | 13% (inactive) | 90% | 103% | -2.08% (inactive) | -12.7% (inactive) |
| COc1ccc2[nH]c(=O)c(CN(Cc3cccs3)S(=O)(=O)c3cccc4nsnc34)cc2c1 | 96.5% | 80% (inactive) | 96.5% (inactive) | 59.2% (inactive) | 5.33% (active) | -0.125% (inactive) | 5.45% | 5.33% | -6.44% (inactive) | 1.43% (inactive) |
| C=C(C)c1cccc(C(C)(C)NC(=O)Nc2ncccn2)c1 | 97.5% | 107% (inactive) | 97.5% (inactive) | 81% (inactive) | 66.7% (inactive) | -9% (inactive) | 75.7% | 66.7% | -4.08% (inactive) | -4.73% (inactive) |
| Cc1ccc(C(=O)Nc2ccc3c(c2)OCO3)cc1S(=O)(=O)N1CCCC1 | 102% | 89% (inactive) | 102% (inactive) | 67.3% (inactive) | 82.6% (inactive) | -0.715% (inactive) | 83.3% | 82.6% | -4% (inactive) | 2.54% (inactive) |
| COc1cc(CNc2ccc(N3CCOCC3)c(C(=O)O)c2)ccc1OCC(N)=O | 106% | 102% (inactive) | 106% (inactive) | 97.4% (inactive) | 99.9% (inactive) | 0.83% (inactive) | 99.1% | 99.9% | -4.67% (inactive) | -2.13% (inactive) |
| Cc1cc(C)n(CCc2nc(-c3cccs3)cs2)n1 | 93% | 88% (inactive) | 93% (inactive) | 106% (inactive) | 104% (inactive) | 25.3% (inactive) | 79.2% | 104% | -2.6% (inactive) | -0.48% (inactive) |
| CCOc1ccc(OCc2cccc(C(=O)O)c2)cc1 | 108% | 106% (inactive) | 108% (inactive) | 77.6% (inactive) | 89.6% (inactive) | 10.5% (inactive) | 79.1% | 89.6% | -1.6% (inactive) | -3.87% (inactive) |
| N#Cc1cnc(SCC(=O)Nc2ccccc2C(F)(F)F)nc1N | 88.5% | 81.5% (inactive) | 88.5% (inactive) | 99.7% (inactive) | 90.2% (inactive) | 1.73% (inactive) | 88.5% | 90.2% | -4.4% (inactive) | 5.9% (inactive) |
| OC(CCN1CCOCC1)(c1ccc(Cl)cc1)C1CCCCC1 (stereo not given) | 82.5% | 102% (inactive) | 82.5% (inactive) | 99.6% (inactive) | 82% (inactive) | -3.7% (inactive) | 85.7% | 82% | -0.4% (inactive) | 21.5% (inactive) |
| COc1ccc2c(C(=O)CN(C)C3CCCCC3)c[nH]c2c1 | 115% | 72.5% (inactive) | 115% (inactive) | 92.3% (inactive) | 64.7% (inactive) | -10.2% (inactive) | 74.9% | 64.7% | -0.92% (inactive) | -0.81% (inactive) |
| CC1(C)CC(=O)c2cc(OCC(=O)NCCCN3CCN(c4ccccc4F)CC3)ccc2O1 | 81% | 85.5% (inactive) | 81% (inactive) | 59.3% (inactive) | 80% (inactive) | -5.98% (inactive) | 86% | 80% | -4.61% (inactive) | -3.45% (inactive) |
| Cc1cc(C)nc(SCC(=O)Nc2ncc3c(n2)CCCC3=O)n1 | 98.5% | 93.5% (inactive) | 98.5% (inactive) | 99% (inactive) | 112% (inactive) | 12.5% (inactive) | 99.3% | 112% | -1.17% (inactive) | -4.13% (inactive) |
| CN(C1CCS(=O)(=O)C1)S(=O)C12CC3CC(CC(C3)C1)C2 (stereo not given) | 83% | 95.5% (inactive) | 83% (inactive) | 92.8% (inactive) | 99.9% (inactive) | 3.66% (inactive) | 96.3% | 99.9% | -5.75% (inactive) | -5.08% (inactive) |
| O=C1CSC(c2cccc(F)c2)N1c1ccccc1F (stereo not given) | 86% | 102% (inactive) | 86% (inactive) | 98.8% (inactive) | 97.5% (inactive) | 9.31% (inactive) | 88.2% | 97.5% | -4.87% (inactive) | 7.38% (inactive) |
| COc1ccc(NC(C)=O)cc1NC(=O)CN1CCN(c2ccccn2)CC1 | 96% | 116% (inactive) | 96% (inactive) | 96% (inactive) | 85.6% (inactive) | 5.82% (inactive) | 79.8% | 85.6% | -1.87% (inactive) | -7.9% (inactive) |
| CC1CCN(S(=O)(=O)c2ccc(NC(=O)CSc3nnnn3C)cc2)CC1 | 94.5% | 103% (inactive) | 94.5% (inactive) | 76.3% (inactive) | 101% (inactive) | 22% (inactive) | 78.7% | 101% | -5.92% (inactive) | -3.49% (inactive) |
| Cc1cc(C)n(C2=NS(=O)(=O)c3ccccc32)n1 | 86.5% | 115% (inactive) | 86.5% (inactive) | 108% (inactive) | 101% (inactive) | 6.08% (inactive) | 95.2% | 101% | 3.07% (inactive) | 5.08% (inactive) |
| CC(C(=O)NCCCN1CCOCC1)n1cccc1C(=O)c1ccccc1 (stereo not given) | 90% | 76.5% (inactive) | 90% (inactive) | 97.4% (inactive) | 95% (inactive) | 5.71% (inactive) | 89.3% | 95% | -2.37% (inactive) | 0% (inactive) |
| CCOC(=O)N1CCC(NC(=O)CCN2C(=O)COc3ccccc32)CC1 | 100% | 106% (inactive) | 100% (inactive) | 100% (inactive) | 84.1% (inactive) | 6.63% (inactive) | 77.5% | 84.1% | 0% (inactive) | -6.17% (inactive) |
| CCOC(=O)N1CCN(Cc2cc(=O)oc3ccc4ccccc4c23)CC1 | 91.5% | 86% (inactive) | 91.5% (inactive) | 79.9% (inactive) | 87.3% (inactive) | 7.66% (inactive) | 79.6% | 87.3% | -7.07% (inactive) | 2.86% (inactive) |
| CCn1c(SCC(N)=O)nc2c1c(=O)n(C)c(=O)n2C | 107% | 95% (inactive) | 107% (inactive) | 90% (inactive) | 95.9% (inactive) | 4.83% (inactive) | 91.1% | 95.9% | -2.63% (inactive) | -1.27% (inactive) |
| CCn1c(=N)n(CC(O)c2ccco2)c2ccccc21 (stereo not given) | 94.5% | 119% (inactive) | 94.5% (inactive) | 116% (inactive) | 90.4% (inactive) | 10.3% (inactive) | 80.1% | 90.4% | -4.49% (inactive) | 4.67% (inactive) |
| O=C(Nc1ccccc1)c1cccc(N2CCCC2=O)c1 | 93% | 114% (inactive) | 93% (inactive) | 104% (inactive) | 103% (inactive) | 18.2% (inactive) | 84.8% | 103% | -1.07% (inactive) | -9.52% (inactive) |
| CCOc1cc(-c2nc3ccccn3c2NCC2CCCO2)ccc1O (stereo not given) | 69.5% | 111% (inactive) | 69.5% (inactive) | 88.7% (inactive) | 40.7% (active) | 5.11% (inactive) | 35.6% | 40.7% | 4.27% (inactive) | 24% (inactive) |
| CC(NC(=O)c1ccccc1NC(=O)c1ccco1)C(=O)O (stereo not given) | 106% | 68% (inactive) | 106% (inactive) | 89% (inactive) | 86.7% (inactive) | 2.01% (inactive) | 84.7% | 86.7% | -2.63% (inactive) | 2.1% (inactive) |
